What was measured:
[1] = molecular target: Carbonic anhydrase 9 (Homo sapiens, UniProt Q16790); assay: Inhibition of human carbonic anhydrase-9 incubated for 15 mins prior to testing by stopped-flow CO2 hydration assay
[2] = molecular target: Carbonic anhydrase 1 (Homo sapiens, UniProt P00915); assay: Inhibition of human erythrocyte carbonic anhydrase-1 incubated for 15 mins prior to testing by stopped-flow CO2 hydration assay
[3] = molecular target: Carbonic anhydrase 2 (Homo sapiens, UniProt P00918); assay: Inhibition of recombinant human carbonic anhydrase-2 expressed in Escherichia coli incubated for 15 mins prior to testing by stopped-flow CO2 hydration assay
[4] = species on record: Homo sapiens; assay: Selectivity ratio of IC50 for human erythrocyte carbonic anhydrase-1 to IC50 for human carbonic anhydrase-9
Procedure, shortened: (§1)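 Ratio of the CA I or CA II IC50 to the CA IX IC50. hCA IX was purified recombinant protein; CA I and CA II were commercial. Enzyme levels were 50 ng µL−1 for CA I, 1 ng µL−1 for CA II and 3 ng µL−1 for CA IX. Inhibitor in DMSO was preincubated with enzyme for 15 min. Activity was read as stopped-flow CO2 hydration or initial 4-nitrophenyl acetate hydrolysis rates. Triplicates per concentration, mean reported.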

[5] = species on record: Homo sapiens; assay: Selectivity ratio of IC50 for recombinant human carbonic anhydrase-2 expressed in Escherichia coli to IC50 for human carbonic anhydrase-9; procedure, shortened: as §1

Carbonic anhydrase 1, sequence (P00915 whole entry): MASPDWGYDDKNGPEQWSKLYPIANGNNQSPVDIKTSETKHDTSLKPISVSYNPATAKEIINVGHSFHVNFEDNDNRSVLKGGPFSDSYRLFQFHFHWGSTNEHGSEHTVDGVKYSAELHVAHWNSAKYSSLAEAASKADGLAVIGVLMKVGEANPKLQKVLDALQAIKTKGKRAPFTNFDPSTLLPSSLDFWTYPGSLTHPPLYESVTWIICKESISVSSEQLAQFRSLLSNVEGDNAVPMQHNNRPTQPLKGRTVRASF

Compound: NS(=O)(=O)c1cccc(NC(=S)NC(=O)c2ccc(Cl)cc2Cl)c1
- IC50 [1]: 4.42 nM
- IC50 [2]: 1340 nM
- IC50 [3]: 950 nM
- Ratio IC50 [4]: 304
- Ratio IC50 [5]: 215

Compound: NS(=O)(=O)c1cccc(NC(=S)NC(=O)c2ccc([N+](=O)[O-])cc2)c1
- IC50 [1]: > 104 nM
- IC50 [2]: 60.5 nM
- IC50 [3]: 142 nM

Compound: COc1ccc(C(=O)NC(=S)Nc2ccc(S(N)(=O)=O)cc2)cc1
- IC50 [1]: 0.47 nM
- IC50 [2]: 694 nM
- IC50 [3]: 25.6 nM
- Ratio IC50 [4]: 1480
- Ratio IC50 [5]: 54.4

Compound: COc1ccccc1C(=O)NC(=S)Nc1ccc(S(N)(=O)=O)cc1
- IC50 [1]: 0.3 nM
- IC50 [2]: 267 nM
- IC50 [3]: 2.09 nM
- Ratio IC50 [4]: 889
- Ratio IC50 [5]: 6.97

Compound: NS(=O)(=O)c1ccc(NC(=S)NC(=O)c2ccccc2Cl)cc1
- IC50 [1]: 3.42 nM
- IC50 [2]: 661 nM
- IC50 [3]: 22.9 nM
- Ratio IC50 [4]: 193
- Ratio IC50 [5]: 6.68

Compound: NS(=O)(=O)c1ccc(NC(=S)NC(=O)c2ccc(Cl)cc2Cl)cc1
- IC50 [1]: 0.12 nM
- IC50 [2]: 632 nM
- IC50 [3]: 11.8 nM
- Ratio IC50 [4]: 5270
- Ratio IC50 [5]: 98.5

Compound: NS(=O)(=O)c1cccc(NC(=S)NC(=O)c2ccccc2Cl)c1
- IC50 [1]: 19 nM
- IC50 [2]: 773 nM
- IC50 [3]: 277 nM
- Ratio IC50 [4]: 40.7
- Ratio IC50 [5]: 14.6

Compound: COc1ccc(C(=O)NC(=S)Nc2cccc(S(N)(=O)=O)c2)cc1
- IC50 [1]: 25.5 nM
- IC50 [2]: 665 nM
- IC50 [3]: 908 nM
- Ratio IC50 [4]: 26.1
- Ratio IC50 [5]: 35.6

Compound: NS(=O)(=O)c1cccc(NC(=S)NC(=O)c2ccc(Cl)cc2)c1
- IC50 [1]: 42.2 nM
- IC50 [2]: 1540 nM
- IC50 [3]: 240 nM
- Ratio IC50 [4]: 36.5
- Ratio IC50 [5]: 5.67

Compound: NS(=O)(=O)c1ccc(NC(=S)NC(=O)c2ccc([N+](=O)[O-])cc2)cc1
- IC50 [1]: 0.48 nM
- IC50 [2]: 504 nM
- IC50 [3]: 749 nM
- Ratio IC50 [4]: 1050
- Ratio IC50 [5]: 1560

Compound: NS(=O)(=O)c1ccc(NC(=S)NC(=O)c2ccc(Cl)cc2)cc1
- IC50 [1]: 4.14 nM
- IC50 [2]: 423 nM
- IC50 [3]: 12.9 nM
- Ratio IC50 [4]: 102
- Ratio IC50 [5]: 3.13

Compound: COc1ccccc1C(=O)NC(=S)Nc1cccc(S(N)(=O)=O)c1
- IC50 [1]: 54.3 nM
- IC50 [2]: 44.4 nM
- IC50 [3]: 20.7 nM
- Ratio IC50 [4]: 0.82
- Ratio IC50 [5]: 0.38

Compound: NS(=O)(=O)c1cccc(NC(=S)NC(=O)c2ccccc2)c1
- IC50 [1]: 25.7 nM
- IC50 [2]: 867 nM
- IC50 [3]: 167 nM
- Ratio IC50 [4]: 33.7
- Ratio IC50 [5]: 6.47
